MC4R antag cAMP: antagonists of human melanocortin 4 receptor (MC4R) | 360,000 compounds, 0.48% hits | P32245 | inhibition, % at 6.5 µM | MC4R-expressing cells, MTII-stimulated cAMP, LANCE TR-FRET | AID 540295;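 active = inhibition above its plate's cutoff, the mean of tested wells on that plate plus 3 SD, cut at about 29% in these data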;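 also: 0% = Melanotan II alone and 100% = Melanotan II plus saturating MCL0020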
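Material – human MC4R-expressing U2OS cells · Repeats – no replicates · Detection – TR-FRET with Eu-cAMP and labeled anti-cAMP, 671 nm · Times – compound 30 min, challenge 1 h, detection 1 h · Compound – single nominal compound dose of 6.5 µM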
Granule exo inh: lytic granule exocytosis inhibition; AID 651702; TALL-104 LAMP-1 surface exposure, flow cytometry; cells stimulated with thapsigargin and PMA; inhibition, % at 10 µM; 360,000 compounds, 0.66% hits;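 active = inhibition above about 55%, limit read from the data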
EP2 modulator: modulates human prostaglandin E2 receptor EP2 signaling | 260,000 compounds, 0.83% hits | P43116 | EP2-expressing cells, cAMP HTRF FRET, PGE2 co-stimulation | induction, % at 25 µM;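 active = compounds whose cAMP rise, as percent of the full-agonist control response, exceeds 60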;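 also: rat C6 glioma line stably carrying human EP2 under a CMV promoter; the protocol text gives 20 µM as final concentration; 100% = response of wells given 1 µM PGE2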
Target sequence (P43116 whole entry, looked up): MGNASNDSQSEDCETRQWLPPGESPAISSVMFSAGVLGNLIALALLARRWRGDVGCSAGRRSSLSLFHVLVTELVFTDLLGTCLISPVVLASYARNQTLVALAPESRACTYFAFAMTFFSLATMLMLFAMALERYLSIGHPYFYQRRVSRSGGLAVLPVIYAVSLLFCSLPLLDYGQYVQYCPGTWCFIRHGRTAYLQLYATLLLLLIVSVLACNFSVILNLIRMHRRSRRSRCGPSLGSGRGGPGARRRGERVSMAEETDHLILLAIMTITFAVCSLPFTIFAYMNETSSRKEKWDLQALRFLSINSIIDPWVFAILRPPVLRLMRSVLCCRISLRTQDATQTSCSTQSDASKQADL
T cell modulator: modulates CD8 T cell binding to vesicles; 2C CD8+ T cell-vesicle binding, flow cytometry; stronger effect = lower value; response (vesicle binding), % at 7 µM; 330,000 compounds, 0.068% hits; AID 2052;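 active = response, share of CD8 T cells binding vesicles, and their 90th percentile fluorescence all below set limits, cut at about 80% in these data, passing the limit was not always enough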;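 also: values below 100% mean blocked vesicle binding to the CD8+ T cells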
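incubation = binding step 1.5 h, 37 °C, antibody labelling 20 min, ice | test system = 2C mouse CD8+ T cells | read-out basis = percent CD8+ FL2 mean versus row control | controls = Peptide-free naked vesicles (low) and QL9 vesicles with 0.7% DMSO vehicle (high) | detection = flow cytometry of vesicle-bound cells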
PGE2 EP2 inh: EP2 receptor (human) inhibition; 260,000 compounds, 0.52% hits; inhibition, % at 25 µM; AID 1422; C6 glioma cells expressing human EP2, cAMP TR-FRET; cells stimulated with saturating PGE2;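 active = percent inhibition above 40 after rounding to a whole number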;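 also: rat C6 glioma host cells with rolipram phosphodiesterase inhibitor present; the protocol text gives 20 µM as final concentration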
MC4R barr agon: agonists of human melanocortin 4 receptor (MC4R) beta-arrestin; P32245; AID 540308; activation, % at 8.9 µM; U2OS MC4R beta-arrestin complementation, luminescence; percent of melanotan II response, DMSO zero; 360,000 compounds, 0.98% hits;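 active = activation above a per-plate cutoff, the mean activation of sample wells on that plate plus 3 SD, cut at about 8% in these data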
Active calls of the source: *; ! = a repeat was not active. Only some compounds are listed: those with a hit (about 2.6% of all), similar ones and a draw of the others.

For Cc1ccc(S(=O)(=O)Nc2ncnc3sc(C)c(C)c23)cc1 the results were MC4R antag cAMP 9, Granule exo inh 7, T cell modulator 246 and MC4R barr agon -3.
CC(=O)N/N=C/c1cc([N+](=O)[O-])ccc1OCCOc1ccccc1 was read as MC4R antag cAMP 7, Granule exo inh 0, EP2 modulator -17, T cell modulator 504, PGE2 EP2 inh 17 and MC4R barr agon 0.
CCc1ccc2[nH]c(=O)c(CN(Cc3ccc4c(c3)OCO4)Cc3nnnn3C3CCCC3)cc2c1 was read as MC4R antag cAMP 15, Granule exo inh 8, EP2 modulator 54, T cell modulator 391, PGE2 EP2 inh 8 and MC4R barr agon 3.
For COc1ccc(-c2cc(-c3ccc(O)cc3)nc(N)c2C#N)cc1OC the results were MC4R antag cAMP -35, Granule exo inh -1, EP2 modulator -11, T cell modulator 294, PGE2 EP2 inh 40*! and MC4R barr agon 2.
`COC(=O)c1cccc(C(=O)Nc2ccc(C)cc2Br)n1` gave MC4R antag cAMP 9, Granule exo inh 0, EP2 modulator 41, T cell modulator 243 and MC4R barr agon 0.
Screening CC(C)N(CCC(=O)c1ccc2ccccc2c1)Cc1ccccc1 returned MC4R antag cAMP 1, Granule exo inh 32, EP2 modulator -11, T cell modulator 277, PGE2 EP2 inh 76* and MC4R barr agon -3.
`N=c1sc2ccccc2n1CCS` (tested in a mixture with another compound) gave EP2 modulator -27 and PGE2 EP2 inh 57*.
`O=CN/C=C/c1cc(O)ccc1O` gave MC4R antag cAMP 19, Granule exo inh -6, EP2 modulator -44, T cell modulator 392, PGE2 EP2 inh 111* and MC4R barr agon -1.
COc1ccc(-c2csc3ncnc(N4CCN(c5ccc(OC)cc5)CC4)c23)cc1 was read as MC4R antag cAMP 11, Granule exo inh 10, T cell modulator 333 and MC4R barr agon -2.
Screening CN(C)/N=C/C=C1\CCC/C(=C\c2ccc(F)c(F)c2)C1=O returned MC4R antag cAMP 2, Granule exo inh 90*, EP2 modulator 2, T cell modulator 346, PGE2 EP2 inh 1 and MC4R barr agon 0.
For O=C(c1cc(-c2ccco2)nn1-c1cccc(Cl)c1)N1CCCCC1 the results were MC4R antag cAMP 31*, Granule exo inh 45, EP2 modulator 17, T cell modulator 278, PGE2 EP2 inh 6 and MC4R barr agon 1.
`CCN(CC)CC[n+]1ccc2c(C)c3[nH]c4ccc(O)cc4c3c(C)c2c1` gave EP2 modulator 7 and PGE2 EP2 inh 44*.
Screening CSc1ccc(S(=O)(=O)NCC(=O)OCCOc2ccccc2)cc1[N+](=O)[O-] returned MC4R antag cAMP 0, Granule exo inh 14, T cell modulator 217 and MC4R barr agon -1.
For C=C(C)CC(Nc1ccco1)c1ccccc1C (configuration not stated) the results were EP2 modulator 61* and PGE2 EP2 inh 5.
Screening Cc1c(CCC(=O)NCCCN2CCCC2=O)c(=O)oc2c(C)c(O)ccc12 returned MC4R antag cAMP 7, Granule exo inh 4, T cell modulator 274 and MC4R barr agon 0.
`CCOC(=O)NC1(C(F)(F)F)C(=O)NC(C)=C1C#N` (configuration not stated) gave MC4R antag cAMP 4, Granule exo inh -1, EP2 modulator 28, T cell modulator 296, PGE2 EP2 inh 4 and MC4R barr agon -2.
`Cc1ccc2cc(CN(Cc3ccc(F)cc3)Cc3nnnn3C3CCCC3)c(=O)[nH]c2c1` gave MC4R antag cAMP 1, Granule exo inh 1, EP2 modulator 57, T cell modulator 609, PGE2 EP2 inh 3 and MC4R barr agon 6.

Screening data as filed in PubChem.
